According to ChEMBL document CHEMBL1149590, “Synthesis and evaluation of homo-bivalent GnRHR ligands” (Bioorg Med Chem, 2007):

What was measured:
[1] = target: T1, Gonadotropin-releasing hormone receptor (Homo sapiens) (UniProt P30968); test: Displacement of [125I]triptorelin from human GnRHR expressed in CHO cells at 1 uM; assay type: cell-based
T1 sequence (whole entry): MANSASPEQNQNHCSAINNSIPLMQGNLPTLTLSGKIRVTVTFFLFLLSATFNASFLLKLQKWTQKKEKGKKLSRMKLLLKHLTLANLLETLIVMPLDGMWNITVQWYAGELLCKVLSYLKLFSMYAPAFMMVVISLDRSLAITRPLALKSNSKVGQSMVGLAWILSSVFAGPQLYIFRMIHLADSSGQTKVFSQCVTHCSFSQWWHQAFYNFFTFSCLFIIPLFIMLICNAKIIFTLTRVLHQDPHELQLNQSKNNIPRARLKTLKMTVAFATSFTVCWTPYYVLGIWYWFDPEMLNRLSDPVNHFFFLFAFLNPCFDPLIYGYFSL
Summary of the method: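 Single-point displacement at 1 μM test compound. CHO membranes bearing wild-type human GnRHR (20 µg protein) incubated 45 min at 22 °C with [125I]triptorelin (30,000 cpm) in Tris-HCl pH 7.4 containing MgCl2 and BSA. Nonspecific binding taken with 1 µM ganirelix, total binding with buffer. Bound radioligand recovered by filtration and gamma-counted; percent displacement reported.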

[2] = target: T2, Gonadotropin-releasing hormone receptor (Homo sapiens, UniProt P30968); test: Antagonist activity at human GnRHR expressed in CHO cells after 30 mins by luciferase reporter gene assay; assay type: functional, cell-based
T2 sequence (P30968 whole entry): T1 sequence (whole entry)

[3] = target: T2, Gonadotropin-releasing hormone receptor; test: Displacement of [125I]triptorelin from human GnRHR expressed in CHO cells; assay type: cell-based
Summary of the method: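 Membranes from CHO cells expressing wild-type human GnRHR (20 µg protein) incubated with [125I]triptorelin (30,000 cpm) and five competitor concentrations in 50 mM Tris-HCl pH 7.4, 2 mM MgCl2, 0.1% BSA, 45 min at 22 °C. Nonspecific binding defined with 1 µM ganirelix. Filtration, gamma counting. Ki from IC50 via Cheng-Prusoff (Kd 1.1 nM); at least three experiments in duplicate.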

Row | Structure (SMILES) | Activity [1] | IC50 [2] | Ki [3]
1 | CCOC(=O)c1cn(Cc2c(F)cccc2F)c2nc(-c3ccc(NC(=O)NCc4cn(CCN=[N+]=[N-])nn4)cc3)c(CN(C)Cc3ccccc3)n2c1=O | 76% | 2570 nM | –
2 | CCNC(=O)Nc1ccc(-c2nc3n(Cc4c(F)cccc4F)cc(C(=O)NCc4cn(CCOCCOCCOCCOCCN=[N+]=[N-])nn4)c(=O)n3c2CN(C)Cc2ccccc2)cc1 | 70% | > 10000 nM | –
3 | CCNC(=O)Nc1ccc(-c2nc3n(Cc4c(F)cccc4F)cc(C(=O)NCc4cn(CCN=[N+]=[N-])nn4)c(=O)n3c2CN(C)Cc2ccccc2)cc1 | 78% | > 10000 nM | –
4 | CCNC(=O)Nc1ccc(-c2nc3n(Cc4c(F)cccc4F)cc(C(=O)NCc4cn(CCOCCn5cc(CNC(=O)c6cn(Cc7c(F)cccc7F)c7nc(-c8ccc(NC(=O)NCC)cc8)c(CN(C)Cc8ccccc8)n7c6=O)nn5)nn4)c(=O)n3c2CN(C)Cc2ccccc2)cc1 | 64% | > 10000 nM | –
5 | CCNC(=O)Nc1ccc(-c2nc3n(Cc4c(F)cccc4F)cc(C(=O)NCc4cn(CCOCCOCCOCCn5cc(CNC(=O)c6cn(Cc7c(F)cccc7F)c7nc(-c8ccc(NC(=O)NCC)cc8)c(CN(C)Cc8ccccc8)n7c6=O)nn5)nn4)c(=O)n3c2CN(C)Cc2ccccc2)cc1 | 86% | > 10000 nM | –
6 | CCNC(=O)Nc1ccc(-c2nc3n(Cc4c(F)cccc4F)cc(C(=O)NCc4cn(CCOCCOCCOCCN=[N+]=[N-])nn4)c(=O)n3c2CN(C)Cc2ccccc2)cc1 | 69% | > 10000 nM | –
7 | CCOC(=O)c1cn(Cc2c(F)cccc2F)c2nc(-c3ccc(NC(=O)NCc4cn(CCOCCN=[N+]=[N-])nn4)cc3)c(CN(C)Cc3ccccc3)n2c1=O | 85% | 3630 nM | –
8 | CCOC(=O)c1cn(Cc2c(F)cccc2F)c2nc(-c3ccc(NC(=O)NCc4cn(CCOCCn5cc(CNC(=O)Nc6ccc(-c7nc8n(Cc9c(F)cccc9F)cc(C(=O)OCC)c(=O)n8c7CN(C)Cc7ccccc7)cc6)nn5)nn4)cc3)c(CN(C)Cc3ccccc3)n2c1=O | 88% | 3160 nM | –
9 | CCOC(=O)c1cn(Cc2c(F)cccc2F)c2nc(-c3ccc(NC(=O)NCc4cn(CCOCCOCCOCCN=[N+]=[N-])nn4)cc3)c(CN(C)Cc3ccccc3)n2c1=O | 84% | 3020 nM | –
10 | C#CCNC(=O)c1cn(Cc2c(F)cccc2F)c2nc(-c3ccc(NC(=O)NCC)cc3)c(CN(C)Cc3ccccc3)n2c1=O | 85% | 7080 nM | 162 nM
11 | CCNC(=O)Nc1ccc(-c2nc3n(Cc4c(F)cccc4F)cc(C(=O)NCc4cn(CCOCCN=[N+]=[N-])nn4)c(=O)n3c2CN(C)Cc2ccccc2)cc1 | 68% | > 10000 nM | –
12 | CCNC(=O)Nc1ccc(-c2nc3n(Cc4c(F)cccc4F)cc(C(=O)NCc4cn(CCOCCOCCN=[N+]=[N-])nn4)c(=O)n3c2CN(C)Cc2ccccc2)cc1 | 81% | > 10000 nM | –
13 | CCNC(=O)Nc1ccc(-c2nc3n(Cc4c(F)cccc4F)cc(C(=O)NCc4cn(CCOCCOCCOCCOCCn5cc(CNC(=O)c6cn(Cc7c(F)cccc7F)c7nc(-c8ccc(NC(=O)NCC)cc8)c(CN(C)Cc8ccccc8)n7c6=O)nn5)nn4)c(=O)n3c2CN(C)Cc2ccccc2)cc1 | 85% | > 10000 nM | –
14 | CCNC(=O)Nc1ccc(-c2nc3n(Cc4c(F)cccc4F)cc(C(=O)NCc4cn(CCn5cc(CNC(=O)c6cn(Cc7c(F)cccc7F)c7nc(-c8ccc(NC(=O)NCC)cc8)c(CN(C)Cc8ccccc8)n7c6=O)nn5)nn4)c(=O)n3c2CN(C)Cc2ccccc2)cc1 | 26% | > 10000 nM | –

Compounds with a lower IC50 [2], results first:

Row | Activity [1] | IC50 [2] | Ki [3] | Structure (SMILES)
15 | 71% | 1320 nM | 69.2 nM | CCNC(=O)Nc1ccc(-c2nc3n(Cc4c(F)cccc4F)cc(C(=O)OCC)c(=O)n3c2CN(CC(=O)NCc2cn(CCOCCOCCOCCn3cc(CNC(=O)CN(Cc4ccccc4)Cc4c(-c5ccc(NC(=O)NCC)cc5)nc5n(Cc6c(F)cccc6F)cc(C(=O)OCC)c(=O)n45)nn3)nn2)Cc2ccccc2)cc1
16 | 89% | 309 nM | 195 nM | CCNC(=O)Nc1ccc(-c2nc3n(Cc4c(F)cccc4F)cc(C(=O)OCC)c(=O)n3c2CN(CC(=O)NCc2cn(CCOCCOCCOCCOCCn3cc(CNC(=O)CN(Cc4ccccc4)Cc4c(-c5ccc(NC(=O)NCC)cc5)nc5n(Cc6c(F)cccc6F)cc(C(=O)OCC)c(=O)n45)nn3)nn2)Cc2ccccc2)cc1
17 | 89% | 1350 nM | – | CCOC(=O)c1cn(Cc2c(F)cccc2F)c2nc(-c3ccc(NC(=O)NCc4cn(CCOCCOCCOCCOCCn5cc(CNC(=O)Nc6ccc(-c7nc8n(Cc9c(F)cccc9F)cc(C(=O)OCC)c(=O)n8c7CN(C)Cc7ccccc7)cc6)nn5)nn4)cc3)c(CN(C)Cc3ccccc3)n2c1=O
18 | 74% | 724 nM | – | CCNC(=O)Nc1ccc(-c2nc3n(Cc4c(F)cccc4F)cc(C(=O)OCC)c(=O)n3c2CN(CC(=O)NCc2cn(CCN=[N+]=[N-])nn2)Cc2ccccc2)cc1
19 | 99% | 70.8 nM | 4.79 nM | CCNC(=O)Nc1ccc(-c2nc3n(Cc4c(F)cccc4F)cc(C(=O)OCC)c(=O)n3c2CN(C)Cc2ccccc2)cc1
20 | 83% | 468 nM | – | CCNC(=O)Nc1ccc(-c2nc3n(Cc4c(F)cccc4F)cc(C(=O)OCC)c(=O)n3c2CN(CC(=O)NCc2cn(CCOCCOCCN=[N+]=[N-])nn2)Cc2ccccc2)cc1
21 | 65% | 1910 nM | – | CCNC(=O)Nc1ccc(-c2nc3n(Cc4c(F)cccc4F)cc(C(=O)OCC)c(=O)n3c2CN(CC(=O)NCc2cn(CCn3cc(CNC(=O)CN(Cc4ccccc4)Cc4c(-c5ccc(NC(=O)NCC)cc5)nc5n(Cc6c(F)cccc6F)cc(C(=O)OCC)c(=O)n45)nn3)nn2)Cc2ccccc2)cc1
22 | 84% | 2400 nM | – | CCOC(=O)c1cn(Cc2c(F)cccc2F)c2nc(-c3ccc(NC(=O)NCc4cn(CCOCCOCCN=[N+]=[N-])nn4)cc3)c(CN(C)Cc3ccccc3)n2c1=O
23 | 71% | 1550 nM | – | CCNC(=O)Nc1ccc(-c2nc3n(Cc4c(F)cccc4F)cc(C(=O)OCC)c(=O)n3c2CN(CC(=O)NCc2cn(CCOCCn3cc(CNC(=O)CN(Cc4ccccc4)Cc4c(-c5ccc(NC(=O)NCC)cc5)nc5n(Cc6c(F)cccc6F)cc(C(=O)OCC)c(=O)n45)nn3)nn2)Cc2ccccc2)cc1
24 | 68% | 1910 nM | – | CCOC(=O)c1cn(Cc2c(F)cccc2F)c2nc(-c3ccc(NC(=O)NCc4cn(CCn5cc(CNC(=O)Nc6ccc(-c7nc8n(Cc9c(F)cccc9F)cc(C(=O)OCC)c(=O)n8c7CN(C)Cc7ccccc7)cc6)nn5)nn4)cc3)c(CN(C)Cc3ccccc3)n2c1=O
25 | 84% | 832 nM | 58.9 nM | CCNC(=O)Nc1ccc(-c2nc3n(Cc4c(F)cccc4F)cc(C(=O)OCC)c(=O)n3c2CN(CC(=O)NCc2cn(CCOCCOCCn3cc(CNC(=O)CN(Cc4ccccc4)Cc4c(-c5ccc(NC(=O)NCC)cc5)nc5n(Cc6c(F)cccc6F)cc(C(=O)OCC)c(=O)n45)nn3)nn2)Cc2ccccc2)cc1
26 | 78% | 832 nM | – | CCNC(=O)Nc1ccc(-c2nc3n(Cc4c(F)cccc4F)cc(C(=O)OCC)c(=O)n3c2CN(CC(=O)NCc2cn(CCOCCOCCOCCOCCN=[N+]=[N-])nn2)Cc2ccccc2)cc1
27 | 76% | 724 nM | – | CCNC(=O)Nc1ccc(-c2nc3n(Cc4c(F)cccc4F)cc(C(=O)OCC)c(=O)n3c2CN(CC(=O)NCc2cn(CCOCCOCCOCCN=[N+]=[N-])nn2)Cc2ccccc2)cc1
28 | 98% | 676 nM | 1.35 nM | C#CCNC(=O)Nc1ccc(-c2nc3n(Cc4c(F)cccc4F)cc(C(=O)OCC)c(=O)n3c2CN(C)Cc2ccccc2)cc1
29 | 94% | 955 nM | 23.4 nM | CCOC(=O)c1cn(Cc2c(F)cccc2F)c2nc(-c3ccc(NC(=O)NCc4cn(CCOCCOCCn5cc(CNC(=O)Nc6ccc(-c7nc8n(Cc9c(F)cccc9F)cc(C(=O)OCC)c(=O)n8c7CN(C)Cc7ccccc7)cc6)nn5)nn4)cc3)c(CN(C)Cc3ccccc3)n2c1=O
30 | 90% | 676 nM | – | CCOC(=O)c1cn(Cc2c(F)cccc2F)c2nc(-c3ccc(NC(=O)NCc4cn(CCOCCOCCOCCOCCN=[N+]=[N-])nn4)cc3)c(CN(C)Cc3ccccc3)n2c1=O
31 | 98% | 1000 nM | 5.25 nM | C#CCNC(=O)CN(Cc1ccccc1)Cc1c(-c2ccc(NC(=O)NCC)cc2)nc2n(Cc3c(F)cccc3F)cc(C(=O)OCC)c(=O)n12
32 | 66% | 525 nM | – | CCNC(=O)Nc1ccc(-c2nc3n(Cc4c(F)cccc4F)cc(C(=O)OCC)c(=O)n3c2CN(CC(=O)NCc2cn(CCOCCN=[N+]=[N-])nn2)Cc2ccccc2)cc1
33 | 90% | 355 nM | 29.5 nM | CCOC(=O)c1cn(Cc2c(F)cccc2F)c2nc(-c3ccc(NC(=O)NCc4cn(CCOCCOCCOCCn5cc(CNC(=O)Nc6ccc(-c7nc8n(Cc9c(F)cccc9F)cc(C(=O)OCC)c(=O)n8c7CN(C)Cc7ccccc7)cc6)nn5)nn4)cc3)c(CN(C)Cc3ccccc3)n2c1=O
